ChEMBL document CHEMBL1137361, “WB4101-related compounds: new, subtype-selective alpha1-adrenoreceptor antagonists (or inverse agonists?)” (J Med Chem, 2006)
pKi: −log10 of the molar value.

Experiments:
[1] = molecular target: T1, Alpha-1D adrenergic receptor (Homo sapiens, UniProt P25100); test: Displacement of [3H]prazosin from cloned human adrenergic alpha 1D receptor expressed in CHO cells; assay type: cell-based
T1 sequence (P25100 whole entry): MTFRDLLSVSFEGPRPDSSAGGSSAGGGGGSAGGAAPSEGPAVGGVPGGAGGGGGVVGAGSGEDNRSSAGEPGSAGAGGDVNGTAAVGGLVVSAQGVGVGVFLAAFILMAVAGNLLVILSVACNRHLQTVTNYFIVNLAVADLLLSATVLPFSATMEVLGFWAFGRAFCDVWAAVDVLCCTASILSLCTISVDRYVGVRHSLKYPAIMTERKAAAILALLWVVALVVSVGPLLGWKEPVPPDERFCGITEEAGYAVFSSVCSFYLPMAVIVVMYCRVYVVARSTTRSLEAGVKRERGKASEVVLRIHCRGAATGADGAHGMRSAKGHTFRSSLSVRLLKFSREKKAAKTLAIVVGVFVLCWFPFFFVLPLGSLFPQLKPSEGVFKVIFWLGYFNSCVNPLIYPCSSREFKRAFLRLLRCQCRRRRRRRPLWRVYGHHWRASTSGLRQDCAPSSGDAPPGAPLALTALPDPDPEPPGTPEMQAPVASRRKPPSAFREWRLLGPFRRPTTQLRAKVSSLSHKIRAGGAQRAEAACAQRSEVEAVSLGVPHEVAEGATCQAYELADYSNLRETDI
In short: (§1)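 Radioligand binding with [3H]prazosin as the label. Membranes came from CHO cells expressing the cloned human receptor. Affinity is expressed as pKi.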

[2] = molecular target: Alpha adrenergic receptor (1a and 1d) (Homo sapiens) (UniProt P35348+P25100); test: Selectivity for human adrenergic alpha 1A receptor over human adrenergic alpha 1D receptor
[3] = molecular target: T2, Alpha-1B adrenergic receptor (Homo sapiens, UniProt P35368); test: Displacement of [3H]prazosin from cloned human adrenergic alpha 1B receptor expressed in CHO cells; assay type: cell-based; in short: as §1
T2 sequence (P35368 whole entry): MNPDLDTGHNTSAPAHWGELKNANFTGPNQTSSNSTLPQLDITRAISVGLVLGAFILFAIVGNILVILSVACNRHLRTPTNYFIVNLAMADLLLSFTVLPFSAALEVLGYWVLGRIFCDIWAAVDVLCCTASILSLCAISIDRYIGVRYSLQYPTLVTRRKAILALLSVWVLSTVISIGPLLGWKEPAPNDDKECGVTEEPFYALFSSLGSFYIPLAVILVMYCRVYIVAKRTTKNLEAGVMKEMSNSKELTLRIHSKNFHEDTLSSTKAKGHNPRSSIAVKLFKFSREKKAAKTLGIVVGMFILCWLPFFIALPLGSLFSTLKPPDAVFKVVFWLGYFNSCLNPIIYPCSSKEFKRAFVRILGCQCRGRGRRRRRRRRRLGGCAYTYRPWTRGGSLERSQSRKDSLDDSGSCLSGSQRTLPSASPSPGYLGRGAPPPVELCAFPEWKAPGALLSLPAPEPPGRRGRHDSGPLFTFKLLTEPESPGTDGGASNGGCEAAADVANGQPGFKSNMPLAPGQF

[4] = molecular target: T3, 5-hydroxytryptamine receptor 1A (Rattus norvegicus, UniProt P19327); test: Displacement of [3H]8-OH-DPAT from 5-HT1A receptor in rat hippocampus; assay type: tissue-based
T3 sequence (P19327 whole entry): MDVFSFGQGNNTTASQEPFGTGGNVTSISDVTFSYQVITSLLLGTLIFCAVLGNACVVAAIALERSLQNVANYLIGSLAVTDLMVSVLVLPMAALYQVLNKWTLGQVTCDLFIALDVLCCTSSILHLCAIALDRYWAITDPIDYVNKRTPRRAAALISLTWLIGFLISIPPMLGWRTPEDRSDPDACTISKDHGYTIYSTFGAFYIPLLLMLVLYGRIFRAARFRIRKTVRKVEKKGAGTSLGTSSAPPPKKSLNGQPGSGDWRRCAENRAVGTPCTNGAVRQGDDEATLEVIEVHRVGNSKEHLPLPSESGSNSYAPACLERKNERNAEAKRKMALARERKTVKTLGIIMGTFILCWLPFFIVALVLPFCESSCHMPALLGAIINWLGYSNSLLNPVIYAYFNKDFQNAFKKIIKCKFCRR
In short: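 Radioligand binding with [3H]-8-OH-DPAT in membrane preparations from rat hippocampus. Affinity is expressed as pKi.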

[5] = molecular target: T4, Alpha-1A adrenergic receptor (Homo sapiens, UniProt P35348); test: Displacement of [3H]prazosin from cloned human adrenergic alpha 1A receptor expressed in CHO cells; assay type: cell-based; in short: as §1
T4 sequence (P35348 whole entry): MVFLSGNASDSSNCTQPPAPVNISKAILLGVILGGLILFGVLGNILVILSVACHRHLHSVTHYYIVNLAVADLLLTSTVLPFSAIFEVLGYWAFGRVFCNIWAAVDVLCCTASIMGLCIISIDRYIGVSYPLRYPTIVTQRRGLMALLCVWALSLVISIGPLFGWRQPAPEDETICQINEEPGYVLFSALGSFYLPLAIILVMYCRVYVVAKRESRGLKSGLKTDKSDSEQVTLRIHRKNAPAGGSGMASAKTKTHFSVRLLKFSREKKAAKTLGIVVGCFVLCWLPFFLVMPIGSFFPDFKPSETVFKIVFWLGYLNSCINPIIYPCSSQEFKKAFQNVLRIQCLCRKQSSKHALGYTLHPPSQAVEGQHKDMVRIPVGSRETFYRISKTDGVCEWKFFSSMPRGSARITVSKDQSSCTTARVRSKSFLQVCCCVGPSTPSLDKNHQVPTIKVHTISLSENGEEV

[6] = molecular target: Adrenergic receptors; alpha-1 A & B (Homo sapiens) (UniProt P35348+P35368); test: Selectivity for human adrenergic alpha 1B receptor over human adrenergic alpha 1A receptor; assay type: protein assay
[7] = Selectivity for 5HT1A receptor in rat hippocampus over human adrenergic alpha 1A receptor; assay type: tissue-based
[8] = molecular target: T5, Alpha-2A adrenergic receptor (Rattus norvegicus, UniProt P22909); test: Activity at adrenergic alpha 2A receptor assessed as antagonism on clonidine-inhibited twitch responses of field-stimulated Sprague-Dawley rat vas deferens; conditions: read-out: pA2 (converted)
T5 sequence (P22909 whole entry): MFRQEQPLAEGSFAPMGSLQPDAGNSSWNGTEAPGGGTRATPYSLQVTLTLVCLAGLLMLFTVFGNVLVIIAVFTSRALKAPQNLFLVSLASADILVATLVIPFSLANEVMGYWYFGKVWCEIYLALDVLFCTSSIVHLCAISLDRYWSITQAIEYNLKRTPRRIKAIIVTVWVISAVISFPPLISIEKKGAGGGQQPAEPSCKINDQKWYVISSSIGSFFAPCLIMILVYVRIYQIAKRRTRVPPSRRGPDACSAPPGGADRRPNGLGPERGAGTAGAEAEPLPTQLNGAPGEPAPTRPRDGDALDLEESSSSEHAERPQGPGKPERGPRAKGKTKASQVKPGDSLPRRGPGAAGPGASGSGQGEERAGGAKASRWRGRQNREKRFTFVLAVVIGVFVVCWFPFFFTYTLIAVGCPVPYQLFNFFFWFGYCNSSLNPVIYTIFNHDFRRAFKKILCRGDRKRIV

[9] = molecular target: T6, Alpha-1A adrenergic receptor (Rattus norvegicus, UniProt P43140); test: Activity at adrenergic alpha 1A receptor assessed as antagonsim of noradrenaline-induced contraction of […]; assay type: functional, tissue-based, Sprague-Dawley; conditions: read-out: pA2 (converted)
T6 sequence (P43140 whole entry): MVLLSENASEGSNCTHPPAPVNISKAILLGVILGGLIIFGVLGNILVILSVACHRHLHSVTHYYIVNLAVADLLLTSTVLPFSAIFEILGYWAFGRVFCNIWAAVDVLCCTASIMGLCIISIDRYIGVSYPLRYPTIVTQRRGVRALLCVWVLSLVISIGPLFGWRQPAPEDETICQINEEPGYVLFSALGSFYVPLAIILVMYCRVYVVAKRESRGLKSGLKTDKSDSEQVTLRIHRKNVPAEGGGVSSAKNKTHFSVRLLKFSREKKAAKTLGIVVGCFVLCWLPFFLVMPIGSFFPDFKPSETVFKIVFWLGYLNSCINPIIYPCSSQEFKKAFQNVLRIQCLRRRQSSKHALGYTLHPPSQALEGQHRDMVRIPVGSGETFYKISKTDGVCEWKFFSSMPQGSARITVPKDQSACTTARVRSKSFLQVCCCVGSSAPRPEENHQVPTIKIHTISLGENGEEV
In short: (§2)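 Rat vas deferens, prostatic portion. Contraction was induced with (-)-noradrenaline, and blocking activity was measured as antagonism of that contraction.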

[10] = organism: Cavia porcellus; test: Inverse agonist effect on calcium-induced increase in resting tension of calcium-depleted guinea pig thoracic aorta at 10 nM; assay type: functional
In short: (§3)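 Guinea pig thoracic aorta was calcium-depleted and preincubated with antagonist, then challenged with Ca2+. The Ca2+-induced increase in resting tone was compared with the increase after the same Ca2+ challenge in the absence of antagonist.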

[11] = molecular target: T7, Alpha-1D adrenergic receptor (Rattus norvegicus, UniProt P23944); test: Activity at adrenergic alpha 1D receptor assessed as antagonism on noradrenaline-induced contraction of Sprague-Dawley rat thoracic aorta; assay type: functional, tissue-based; conditions: read-out: pA2 (converted)
T7 sequence (P23944 whole entry): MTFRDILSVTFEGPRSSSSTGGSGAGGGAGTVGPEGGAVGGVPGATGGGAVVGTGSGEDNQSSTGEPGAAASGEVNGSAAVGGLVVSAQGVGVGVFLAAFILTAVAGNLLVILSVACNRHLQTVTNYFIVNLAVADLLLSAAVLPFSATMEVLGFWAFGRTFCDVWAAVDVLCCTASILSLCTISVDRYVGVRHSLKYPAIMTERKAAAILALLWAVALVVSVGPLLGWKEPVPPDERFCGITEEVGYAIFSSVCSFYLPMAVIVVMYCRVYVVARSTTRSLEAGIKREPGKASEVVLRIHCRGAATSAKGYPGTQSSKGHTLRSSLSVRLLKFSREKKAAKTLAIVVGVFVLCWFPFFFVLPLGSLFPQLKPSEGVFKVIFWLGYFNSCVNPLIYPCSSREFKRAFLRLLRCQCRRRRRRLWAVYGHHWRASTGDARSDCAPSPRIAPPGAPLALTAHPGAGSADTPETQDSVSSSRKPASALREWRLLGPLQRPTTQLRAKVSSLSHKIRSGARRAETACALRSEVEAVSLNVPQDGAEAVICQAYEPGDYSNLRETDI
In short: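 Rat thoracic aorta contracted with (-)-noradrenaline. Blocking activity was measured as antagonism of the contraction.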

[12] = molecular target: T6, Alpha-1A adrenergic receptor; test: Activity at adrenergic alpha 1A receptor assessed as antagonism of noradrenaline-induced contraction of Sprague-Dawley rat vas deferens; assay type: functional, tissue-based; conditions: read-out: pA2 (converted); in short: as §2
[13] = organism: Cavia porcellus; test: Inverse agonist effect on calcium-induced increase in resting tension of calcium-depleted guinea pig thoracic aorta at 100 nM; assay type: functional; in short: as §3

pKi [1]	Selectivity ratio [2]	pKi [3]	pKi [4]	pKi [5]	Selectivity ratio [6]	Selectivity ratio [7]	SMILES	Kb [8] [nM]	Kb [9] [nM]	Activity [10] [%]	Kb [11] [nM]	Kb [12] [nM]	Activity [13] [%]
7.54	3.1	6.82	7.11	8.03	16.2	8.3	COc1cccc(-c2ccccc2)c1OCCNC[C@@H]1COc2ccccc2O1	–	–	–	–	–	–
–	–	–	–	–	–	–	COc1cccc(OC)c1OCCNCC1COc2ccccc2O1 (stereo not given)	257	0.661	25	–	–	–
6.02	3	6.26	5.44	6.49	1.7	11.2	COc1ccc2ccccc2c1OCCNC[C@@H]1COc2cc3c(cc2O1)CCCC3	–	–	–	–	–	–
7.80	1.3	7.31	6.88	7.94	4.3	11.5	COc1ccc2c(c1OCCNC[C@@H]1COc3ccccc3O1)CCCC2	–	–	–	–	–	–
6.53	2.9	6.37	6.00	6.99	4.2	9.8	COc1cccc(OC)c1OCCNC[C@@H]1COc2cc3ccccc3cc2O1	–	–	–	–	–	–
6.69	2	6.40	6.30	7.00	4	5	COc1cccc(OC)c1OCCNC[C@@H]1COc2cc3c(cc2O1)CCCC3	–	–	–	–	–	–
6.44	1.5	6.26	6.06	6.63	2.3	3.7	COc1cc(-c2ccccc2)ccc1OCCNC[C@@H]1COc2ccccc2O1	–	–	–	–	–	–
7.27	3.3	7.21	6.44	7.79	3.8	22.4	COc1ccc(-c2ccccc2)cc1OCCNC[C@@H]1COc2ccccc2O1	–	–	–	–	–	–

SMILES	pKi [1]	Selectivity ratio [2]	pKi [3]	pKi [4]	pKi [5]	Selectivity ratio [6]	Selectivity ratio [7]	Kb [8] [nM]	Kb [9] [nM]	Activity [10] [%]	Kb [11] [nM]	Kb [12] [nM]	Activity [13] [%]
COc1cccc(OC)c1OCCNC[C@@H]1COc2ccccc2O1	–	–	–	7.39	7.95	–	–	457	20	–	22.4	16.2	–
COc1cccc(OC)c1OCCNC[C@H]1COc2ccccc2O1.Cl	–	–	–	8.61	9.39	–	–	120	0.324	10	0.631	–	27
